Screening data from PubChem BioAssay.
Rows were chosen to be rich in hits. Some 2.2% of all compounds tested hit in one or more screens of this group.
E-selectin induc: E-selectin induction on HUVECs; 260,000 tested, 0.37% active; activation, % at 7.58 µM; P16581; HUVEC E-selectin immunofluorescence imaging; normalized: neutral wells 0, TNF-alpha wells 100;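 active = mean E-selectin-positive cell signal at least 10% of the positive control, reached in at least 60% of replicates, without over 20% cell loss; inconclusive = no rule given, readout overlaps actives, possibly toxicity-flagged; inactive = the rest, including those meeting only one limit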
Target sequence (P16581 whole entry, looked up): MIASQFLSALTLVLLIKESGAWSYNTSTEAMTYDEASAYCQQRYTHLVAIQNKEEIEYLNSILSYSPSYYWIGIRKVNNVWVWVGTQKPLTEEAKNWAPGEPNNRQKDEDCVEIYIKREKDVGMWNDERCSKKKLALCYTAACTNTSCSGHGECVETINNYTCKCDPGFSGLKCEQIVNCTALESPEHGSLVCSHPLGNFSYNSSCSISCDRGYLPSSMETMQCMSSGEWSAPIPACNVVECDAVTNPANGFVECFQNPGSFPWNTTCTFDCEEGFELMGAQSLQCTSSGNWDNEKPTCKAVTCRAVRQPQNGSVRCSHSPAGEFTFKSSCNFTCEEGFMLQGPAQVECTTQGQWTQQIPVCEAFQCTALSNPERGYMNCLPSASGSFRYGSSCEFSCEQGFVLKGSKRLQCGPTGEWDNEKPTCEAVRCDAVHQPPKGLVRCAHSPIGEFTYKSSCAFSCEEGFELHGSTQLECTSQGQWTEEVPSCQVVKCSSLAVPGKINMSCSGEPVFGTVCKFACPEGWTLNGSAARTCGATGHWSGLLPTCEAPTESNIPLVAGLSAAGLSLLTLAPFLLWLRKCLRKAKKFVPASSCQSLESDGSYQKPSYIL
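System: HUVEC, human umbilical vein endothelial cells; quantity: 3,000 cells/well; buffer or medium: EGM-2 medium, gelatin-coated wells; dosing: single-point compound dose; detection: immunofluorescence imaging; evaluation: % PE-positive cells; benchmarks: TNF-alpha, DMSO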
DENV2 CPE: inhibitors of DENV2 cytopathic effect; DENV2-infected cells, cytopathic effect rescue, plate reader; CPE inhibition, % at 9.99 µM; 350,000 tested, 1.7% active; AID 651640; in the data active = CPE inhibition above about 20%, passing the limit was not always enough; inconclusive = no clear call, values can overlap the other calls; tested in BHK-21 cells
C2C12 statin: suppression of simvastatin myotoxicity. C2C12 myotubes + simvastatin, ATP luminescence, 48 h; scaled: DMSO 0, geranylgeraniol control 100. rescue of ATP level, % at 7.49 µM. 330,000 tested, 0.78% active. AID 602340;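 active = mean ATP rescue above about 67%, or every replicate alone reaching that limit, limit read from the data, passing the limit was not always enough; inconclusive = no clear call, values can overlap the other calls; inactive = mean under the limit and some replicate under it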;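 note: myotubes were challenged with 10 µM simvastatin during compound exposure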
Of the large screens only hits and unclear results are named; the others gave an inactive call; ! = a repeat was not active.

O=C(C[C@H]1C=C[C@H](NS(=O)(=O)c2cccc(F)c2)[C@@H](CO)O1)NCc1ccc2c(c1)OCO2	none
CNC[C@@H]1Oc2ccc(NS(C)(=O)=O)cc2C(=O)N([C@@H](C)CO)C[C@@H]1C	E-selectin induc 33 (no result: DENV2 CPE)
COc1ccc(NC(=O)Nc2ccc3c(c2)CC(=O)N([C@@H](C)CO)C[C@H](C)[C@@H](CN(C)C(=O)Nc2ccccc2)O3)cc1	DENV2 CPE 45.6
C[C@@H]1CN([C@H](C)CO)C(=O)Cc2cc(NC(=O)c3ccncc3)ccc2O[C@@H]1CN(C)Cc1ccc(Cl)c(Cl)c1	C2C12 statin 69.5
COC(=O)c1cccc(NC(=O)c2ccc3c(c2)C(=O)N(C(C)(C)C)C3=O)c1	DENV2 CPE inconclusive (no result: E-selectin induc)
O=C(NCCN1CCOCC1)c1ccc2c(c1)N(Cc1ccc(F)cc1)C(=O)CS2	DENV2 CPE 63.6
O=C(C[C@H]1CC[C@@H](NC(=O)Nc2ccccc2F)[C@@H](CO)O1)NCc1ccc(Cl)cc1	none
COc1ccc2[nH]c(=O)c(CN(CCc3ccccc3)C(C)=O)cc2c1	C2C12 statin 114 (no result: E-selectin induc, DENV2 CPE)
C[C@H](NC(=O)C[C@H]1C[C@H]2c3cc(NC(=O)CC4CC4)ccc3O[C@H]2[C@H](CO)O1)c1ccccc1	none
COc1ccc(CC(=O)c2ccc(O)cc2O)cc1	DENV2 CPE 75.7 (no result: E-selectin induc)
C[C@H]1CN([C@@H](C)CO)C(=O)c2cccc(NC(=O)Nc3ccccc3)c2O[C@@H]1CN(C)Cc1ccc(C(=O)O)cc1	none
C[C@@H]1CN([C@@H](C)CO)C(=O)c2cc(C#CCN(C)C)cnc2O[C@@H]1CN(C)C(=O)c1cccc(F)c1	none
O=C(Nc1nc(NC(=O)c2ccco2)n(-c2ccccc2)n1)c1ccccc1	C2C12 statin 94.2 (no result: E-selectin induc, DENV2 CPE)
CCOC(=O)c1c(NC(=O)CSc2nc3c(c(=O)n(C)c(=O)n3C)n2C(C)C)sc(C)c1C	none (no result: E-selectin induc, DENV2 CPE)
O=C(NCCO)c1ccc2c3n(nc2c1)-c1ccc(Cl)cc1CO3	none (no result: DENV2 CPE)
CC=Cc1ccc2n(c1=O)C[C@@H]1[C@@H](CO)[C@H](C(=O)N(C)C)[C@H]2N1CC1CC1 (mixture of isomers)	none
O=C(CN1CCOCC1)N[C@@H]1CC[C@H](CCNC(=O)Nc2cc(F)ccc2F)O[C@@H]1CO	none
C[C@H](CO)N1C[C@H](C)[C@H](CN(C)C)Oc2c(NC(=O)c3ccc(-c4nccs4)cc3)cccc2C1=O	none
CCOC(=O)c1c(C)oc2ccc(OCC(=O)C(C)(C)C)cc12	C2C12 statin 143.9 (no result: E-selectin induc, DENV2 CPE)
COCCNC(=O)c1ccc2c3n(nc2c1)-c1ccc(Cl)cc1CO3	DENV2 CPE 122
O=C(C1CCCC1)N1CC(=O)N2[C@H](CO)[C@@H](c3ccc(Br)cc3)[C@H]2C1	none (no result: C2C12 statin)
COc1cc(CCC(=O)Nc2cc(S(=O)(=O)N3CCOCC3)ccc2OC(C)C)cc(OC)c1OC	none
COc1cc(-c2nc3ccc4ccccc4c3c3c2CCC3)cc(OC)c1O	none (no result: DENV2 CPE, C2C12 statin)
C[C@H]1CN([C@@H](C)CO)C(=O)Cc2cc(NC(=O)Cc3cn(C)c4ccccc34)ccc2O[C@H]1CN(C)Cc1ccc(C(F)(F)F)cc1	E-selectin induc 258.4
CC=Cc1ccc2n(c1=O)C[C@@H]1[C@@H](CO)[C@H](C(=O)NC3CCCC3)N(C(=O)C3CCC3)[C@H]21 (mixture of isomers)	none (no result: C2C12 statin)
CO[C@@H]1CN(C)C(=O)c2cc(NC(=O)C3CC3)ccc2OC[C@H](C)N(Cc2ccncc2)C[C@@H]1C	none
Cc1cccc(S(=O)(=O)N(C)C[C@H]2OCc3cn(nn3)CCCC(=O)N([C@@H](C)CO)C[C@@H]2C)c1	DENV2 CPE 47.2!
Nc1[nH]c(C(=O)c2ccccc2)c(-c2cc(F)ccc2Br)c1C(=O)NCCc1c[nH]c2ccccc12	DENV2 CPE 28.8 (no result: C2C12 statin)
O=C(Nc1ccccc1Oc1cccnc1)C1CCCN(Cc2ccccc2O)C1 (centres undefined)	none (no result: E-selectin induc)
CNC[C@@H]1Oc2ccc(NS(=O)(=O)c3ccc(Cl)cc3)cc2C(=O)N([C@@H](C)CO)C[C@@H]1C	none (no result: E-selectin induc)
CN(C)c1ccccc1-c1csc(N2CCC(C(N)=O)CC2)n1	none (no result: DENV2 CPE)
CCNC(=O)C[C@@H]1CC[C@@H]2[C@H](COC[C@H](O)CN2C(=O)C2CC2)O1	none
COCCCN1C(=O)[C@@]2(Cc3ccccc31)c1ccccc1C(=O)N(Cc1ccccc1)[C@H]2c1ccc(CO)cc1	DENV2 CPE 23.3 (no result: E-selectin induc, C2C12 statin)
CC(C)N(Cc1ccccc1)C(=O)COC(=O)C1CCN(c2ccc(C(F)(F)F)cn2)CC1	DENV2 CPE inconclusive (no result: E-selectin induc)
COc1ccccc1N1CC(C(=O)Nc2nnc(SCc3ccccn3)s2)CC1=O (centres undefined)	none (no result: DENV2 CPE)
C[C@H]1CN([C@@H](C)CO)C(=O)c2cccc(NC(=O)Nc3ccc(C(F)(F)F)cc3)c2O[C@@H]1CN(C)C(=O)Nc1ccccc1	none
CS(=O)(=O)N(CC(=O)N1CCc2ccccc2C1)c1cccc(F)c1	none (no result: E-selectin induc)
Cc1ccc(S(N)(=O)=O)cc1	DENV2 CPE 51.9 (no result: E-selectin induc)
COc1cc(F)cc(C2=CC(=O)C[C@H](c3ccc(F)cc3)C2)c1	DENV2 CPE 26
O=C(CN1CCOCC1)NCC[C@H]1CC[C@H](NC(=O)c2ccccc2F)[C@H](CO)O1	none
Cc1noc(C)c1S(=O)(=O)Nc1ccc2c(c1)C(=O)N([C@@H](C)CO)C[C@H](C)[C@H](CN(C)S(C)(=O)=O)O2	none (no result: C2C12 statin)
COc1ccc2c(c1)OC[C@H]1[C@H]2N2C(=O)c3cc(Cl)ccc3NC(=O)[C@@]2(C)[C@H]1c1ccccc1	none (no result: E-selectin induc, DENV2 CPE)
CCNC(=O)Nc1ccc2c(c1)C(=O)N(C)[C@H]1CC[C@H](CC(=O)Nc3ccccc3F)O[C@@H]1CO2	none
O=C(NCC[C@@H]1CC[C@@H](NS(=O)(=O)c2cccc(Cl)c2)[C@H](CO)O1)c1cnccn1	none
COc1ccc(CN(C)C[C@H]2Oc3ccc(NC(=O)c4ccncc4)cc3C(=O)N([C@@H](C)CO)C[C@@H]2C)cc1	none
Cc1cccc(-c2ccc([C@@H]3[C@@H](CO)N4CCCCN(S(=O)(=O)c5cccc(C)c5)C[C@@H]34)cc2)c1	DENV2 CPE 21.0 (no result: C2C12 statin)
Cc1noc(C)c1NC(=O)Nc1ccc2c(c1)C(=O)N([C@@H](C)CO)C[C@@H](C)[C@@H](CN(C)C(=O)Nc1ccc3c(c1)OCO3)O2	none
C[C@@H]1CN([C@@H](C)CO)C(=O)Cc2cc(NC(=O)C3CC3)ccc2O[C@H]1CN(C)Cc1ccncc1	none
COc1ccc(C(=O)NCC(=O)N2CCC(C)CC2)cc1OC	C2C12 statin 90 (no result: E-selectin induc, DENV2 CPE)
CCOC(=O)CN1CC23C=CC(O2)C(C(=O)NC2CCCC2)C3C1=O (centres undefined)	none
O=C(C[C@H]1C[C@@H]2c3cc(NS(=O)(=O)c4ccc(F)cc4)ccc3O[C@@H]2[C@@H](CO)O1)NC1CCCCC1	none
COc1ccc(S(=O)(=O)N(C)C[C@H]2Oc3ccc(NC(=O)Nc4ccc5c(c4)OCO5)cc3CC(=O)N([C@H](C)CO)C[C@@H]2C)cc1	E-selectin induc 429
CC(C)NC(=O)N(C)C[C@H]1Oc2ncc(C#CCC3CCCC3)cc2C(=O)N([C@@H](C)CO)C[C@H]1C	none
CCCN1[C@@H]2c3ccc(-c4ccccc4F)c(=O)n3C[C@H]1[C@H](CO)[C@H]2C(=O)NCC	none
